Reference: ChEMBL document CHEMBL3596134 (J Med Chem, 2015)

Legend:
[1] = Oral bioavailability in guinea pig at 30 mg/kg; assay type: ADME, organism-based, Cavia porcellus; conditions: in vivo
[2] = Oral bioavailability in guinea pig at 10 mg/kg; assay type: ADME, organism-based, Cavia porcellus; conditions: in vivo
Method in brief: (§1)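 Single iv and oral dosing in rat, guinea pig or dog; iv and po given as solutions in wellsolve/H2O 1/9 with NaOH (2 equiv). Animals fasted before oral dosing; noncrossover design, n = 3. Plasma protein-precipitated with acetonitrile/ethanol (70/30) and assayed by HPLC/MS/MS with negative-ion ionization. Noncompartmental analysis; F from mean po AUC over mean iv AUC.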

[3] = Oral bioavailability in rat at 10 mg/kg; assay type: ADME, organism-based; conditions: in vivo; method in brief: as §1
[4] = Half life in rat at 1 mg/kg, iv; assay type: ADME, organism-based; conditions: in vivo; method in brief: as §1
[5] = Half life in guinea pig at 1 mg/kg, iv; assay type: ADME, organism-based, Cavia porcellus; conditions: in vivo; method in brief: as §1
[6] = Half life in dog at 1 mg/kg, iv; assay type: ADME, organism-based, Canis lupus familiaris; conditions: in vivo; method in brief: as §1
[7] = Clearance in rat at 1 mg/kg, iv; assay type: ADME, organism-based; conditions: in vivo; method in brief: as §1
[8] = Clearance in guinea pig at 1 mg/kg, iv; assay type: ADME, organism-based, Cavia porcellus; conditions: in vivo; method in brief: as §1
[9] = Clearance in dog at 1 mg/kg, iv; assay type: ADME, organism-based, Canis lupus familiaris; conditions: in vivo; method in brief: as §1
[10] = Volume of distribution at steady state in rat at 1 mg/kg, iv and 3 mg/kg, po; assay type: ADME, organism-based; conditions: in vivo, read-out: Vdss
Method in brief: (§2)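 Single iv and oral doses were given as solutions in wellsolve/H2O 1/9 with 2 equiv NaOH. Animals were fasted before oral dosing, in a noncrossover design with n = 3. Plasma was protein-precipitated with acetonitrile/ethanol 70/30 and analysed by HPLC/MS/MS (negative-ion Turbo IonSpray). Parameters were derived by noncompartmental analysis and reported as mean ± SD.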

[11] = Volume of distribution at steady state in guinea pig at 1 mg/kg, iv and 10 mg/kg, po; assay type: ADME, organism-based, Cavia porcellus; conditions: in vivo, read-out: Vdss
[12] = Volume of distribution at steady state in dog at 1 mg/kg, iv and 1 mg/kg, po; assay type: ADME, organism-based, Canis lupus familiaris; conditions: in vivo, read-out: Vdss; method in brief: as §2
[13] = AUC in rat at 3 mg/kg, po; assay type: ADME, organism-based; conditions: in vivo; method in brief: as §1
[14] = AUC in guinea pig at 10 mg/kg, po; assay type: ADME, organism-based, Cavia porcellus; conditions: in vivo; method in brief: as §1
[15] = (§3) AUC in dog at 1 mg/kg, po; assay type: ADME, organism-based, Canis lupus familiaris; conditions: in vivo; method in brief: as §1
[16] = Oral bioavailability in rat at 3 mg/kg; assay type: ADME, organism-based; conditions: in vivo; method in brief: as §1
[17] = Oral bioavailability in dog at 1 mg/kg; assay type: ADME, organism-based, Canis lupus familiaris; conditions: in vivo; method in brief: as §1
[18] = Drug uptake in lung of guinea pig measured over 24 hrs; assay type: ADME, tissue-based, Cavia porcellus; conditions: read-out: Drug uptake
Method in brief: (§4)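 Lungs homogenized in saline; homogenate digested in 2 mol/L NaOH at 60 °C for 3 h, then diluted 50-fold in PBS. Protein measured by BCA. Compound measured by negative-ion HPLC/MS/MS after ethanol precipitation and expressed as ng/g protein. Plasma and lung values given as mean with SD, n = 4.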

[19] = Plasma concentration in guinea pig measured over 24 hrs; assay type: ADME, Cavia porcellus; method in brief: as §4
[20] = Ratio of drug level in lung to plasma in guinea pig measured over 24 hrs; assay type: ADME, Cavia porcellus; conditions: lung and plasma
Method in brief: (§5)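 Guinea pigs were dosed orally. Lungs were homogenized in saline, digested in 2 mol/L NaOH at 60 °C for 3 h, diluted 50-fold in PBS, and assayed for protein by BCA. Drug in lung was quantified by HPLC/MS/MS (negative-ion) after ethanol precipitation and expressed as ng/g protein. Plasma was assayed after acetonitrile/ethanol precipitation. Kp is the lung:plasma concentration ratio.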

[21] = Stability of the compound in ambient light; assay type: physicochemical
[22] = AUC in guinea pig at 0.2 mg/kg, iv and 1 mg/kg, po administered as cassette dosing; assay type: ADME, organism-based, Cavia porcellus; conditions: in vivo
[23] = Oral bioavailability in guinea pig at 1 mg/kg administered as cassette dosing; assay type: ADME, organism-based, Cavia porcellus; conditions: in vivo
Method in brief: (§6)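 Guinea pig cassette dosing of five compounds per solution, 0.2 mg/kg iv and 1 mg/kg po. Vehicle wellsolve/H2O 5/95 with NaOH (1.2 equiv). Animals fasted before oral dosing; noncrossover design, n = 3. Plasma protein-precipitated with acetonitrile/ethanol (70/30) and assayed by negative-ion HPLC/MS/MS. Noncompartmental analysis; F from mean AUCs.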

[24] = Stability of the compound in H2SO4/DME/H2O at 50 degC measured for 24 hrs; assay type: physicochemical
Method in brief: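 Compound was held in 1 mol/L H2SO4 in DME/H2O at 50 °C for 24 h and checked for degradation.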

[25] = Stability of the compound in NaOH/DME/EtOH/H2O at 50 degC measured for 24 hrs; assay type: physicochemical
Method in brief: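 Compound was held in 1 mol/L NaOH in DME/EtOH/H2O at 50 °C for 24 h and checked for degradation.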

Canis familiaris [26] = assay: as §3; assay type: ADME, organism-based, Canis lupus familiaris; conditions: in vivo; method in brief: as §1
[27] = Half life in guinea pig at 0.2 mg/kg, iv administered as cassette dosing; assay type: ADME, organism-based, Cavia porcellus; conditions: in vivo; method in brief: as §6
[28] = Clearance in rat at 1 mg/kg, iv and 1 mg/kg, po; assay type: ADME, organism-based; conditions: in vivo; method in brief: as §1
[29] = Clearance in rat at 0.2 mg/kg, iv and 1 mg/kg, po administered as cassette dosing; assay type: ADME, organism-based; conditions: in vivo
[30] = Volume of distribution at steady state in rat at 1 mg/kg, iv and 1 mg/kg, po; assay type: ADME, organism-based; conditions: in vivo, read-out: Vdss; method in brief: as §2
[31] = Volume of distribution at steady state in rat at 0.2 mg/kg, iv and 1 mg/kg, po administered as cassette dosing; assay type: ADME, organism-based; conditions: in vivo, read-out: Vdss
[32] = Cmax in rat at 1 mg/kg, po; assay type: ADME, organism-based; parameters: dose 1 mg/kg, route oral; conditions: in vivo; method in brief: as §1
[33] = Cmax in guinea pig at 1 mg/kg, po administered as cassette dosing; assay type: ADME, organism-based, Cavia porcellus; parameters: dose 1 mg/kg, route oral; conditions: in vivo; method in brief: as §6
[34] = Cmax in dog at 1 mg/kg, po; assay type: ADME, organism-based, Canis lupus familiaris; parameters: dose 1 mg/kg, route oral; conditions: in vivo; method in brief: as §1
[35] = AUC in rat at 1 mg/kg, po; assay type: ADME, organism-based; conditions: in vivo; method in brief: as §1
[36] = AUC in guinea pig at 1 mg/kg, po administered as cassette dosing; assay type: ADME, organism-based, Cavia porcellus; conditions: in vivo
[37] = Oral bioavailability in rat at 1 mg/kg; assay type: ADME, organism-based; conditions: in vivo; method in brief: as §1
Canis familiaris [38] = assay: Oral bioavailability in dog at 1 mg/kg administered as cassette dosing; assay type: ADME, organism-based, Canis lupus familiaris; conditions: in vivo
[39] = Plasma concentration in guinea pig at 0.3 mg/kg, po measured over 7 days; assay type: ADME, organism-based, Cavia porcellus; method in brief: as §4
[40] = Plasma concentration in guinea pig at 3 mg/kg, po measured over 7 days; assay type: ADME, organism-based, Cavia porcellus; method in brief: as §4
[41] = Drug uptake in lung of guinea pig at 0.3 mg/kg, po measured over 7 days; assay type: ADME, organism-based, Cavia porcellus; conditions: read-out: Drug uptake; method in brief: as §4
[42] = Drug uptake in lung of guinea pig at 3 mg/kg, po measured over 7 days; assay type: ADME, organism-based, Cavia porcellus; conditions: read-out: Drug uptake; method in brief: as §4
[43] = Ratio of drug level in lung to plasma in guinea pig at 3 mg/kg, po measured over 7 days; assay type: ADME, organism-based, Cavia porcellus; conditions: lung and plasma; method in brief: as §5
[44] = Ratio of drug level in lung to plasma in guinea pig at 0.3 mg/kg, po measured over 7 days; assay type: ADME, organism-based, Cavia porcellus; conditions: lung and plasma; method in brief: as §5

O=C(O)CCCN1CC(C(=O)O)Oc2c(NC(=O)c3ccc(OCCCCc4ccccc4)cc3)cccc21 (stereo not drawn)
bioavailability [1]: 2.8%

O=C(O)CCCn1cc(CC(=O)O)c2c(/C=C/c3ccc(OCCCCOc4ccccc4)cc3)cccc21
bioavailability [2]: 26%

O=C(O)CCCc1cn(CC(=O)O)c2c(/C=C/c3ccc(OCCCCOc4ccccc4)cc3)cccc12
bioavailability [2]: 12% | bioavailability [3]: 66%

Cc1c(Cl)cccc1CCCCOc1ccc(/C=C/c2cccc3c(CCCC(=O)O)c(C)n(CC(=O)O)c23)cc1
bioavailability [2]: 11% | half-life [4]: 8.9 h | half-life [5]: 5.3 h | half-life [6]: 4.7 h | clearance [7]: 1.1 mL/min/kg | clearance [8]: 1.8 mL/min/kg | clearance [9]: 5.5 mL/min/kg | Vd [10]: 0.3 L/kg | Vd [11]: 0.23 L/kg | Vd [12]: 0.38 L/kg | AUC [13]: 39000 ng·h/mL | AUC [14]: 10000 ng·h/mL | AUC [15]: 650 ng·h/mL | bioavailability [16]: 56% | bioavailability [17]: 21% | concentration at 24 h [18]: 253 ng/g | concentration at 24 h [19]: 16 ng/mL | Kp at 24 h [20]: 15 | Stability [21]: Unstable

Cc1c(Cl)cccc1CCCCOc1ccc(C#Cc2cccc3c(CCCC(=O)O)c(C)n(CCCC(=O)O)c23)cc1
AUC [22]: 10500 ng·h/mL | bioavailability [23]: 66% | Stability [24]: Stable | Stability [25]: Stable | Stability [21]: Stable

Cc1c(Cl)cccc1CCCCOc1ccc(C#Cc2ccc(F)c3c(CCCC(=O)O)c(C)n(CCCC(=O)O)c23)cc1
AUC [22]: 3400 ng·h/mL | bioavailability [23]: 52%

Cc1c(F)cccc1CCCCOc1ccc(C#Cc2ccc(F)c3c(CCCC(=O)O)c(C)n(CCCC(=O)O)c23)cc1
half-life [4]: 9.6 h | half-life [6]: 7.6 h | Vd [12]: 0.14 L/kg | AUC (Canis familiaris [26]): 28200 ng·h/mL | bioavailability [23]: 56% | half-life [27]: 7.1 h | clearance [28]: 0.68 mL/min/kg | clearance [29]: 1.1 mL/min/kg | Vd [30]: 0.24 L/kg | Vd [31]: 0.31 L/kg | Cmax [32]: 1190 ng/mL | Cmax [33]: 1010 ng/mL | Cmax [34]: 3690 ng/mL | AUC [35]: 9330 ng·h/mL | AUC [36]: 8510 ng·h/mL | bioavailability [37]: 35% | F (Canis familiaris [38]): 51% | concentration at 168 h [39]: 8.7 ng/mL | concentration at 168 h [40]: 83 ng/mL | concentration at 168 h [41]: 267 ng/g | concentration at 168 h [42]: 573 ng/g | Kp at 168 h [43]: 8 | Kp at 168 h [44]: 30
